Test: Normalized percent cleavage of DNA from cleavage reactions (20 h) containing 100 μM compound and 50 μM (bp) supercoiled DNA at pH 9.0 in 20 mM TRIS buffer
In short: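 Supercoiled ΦX174 DNA (50 μM bp) incubated with 100 μM compound in 20 mM TRIS, pH 9, for 20 h at 37 °C. Relaxed circular (Form II) and linear (Form III) DNA resolved on agarose gel and expressed as normalized percent cleavage. Mean ± SD over separate determinations.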
For `C#CC[n+]1c(C#Cc2ccc(C)cc2)sc2ccccc21`, the DNA cleavage was 42%.
In the case of `C(#Cc1nc2ccccc2s1)c1ccccc1`, the DNA cleavage is reported as 0%.
In the case of `C#CC[n+]1c(C#Cc2ccccc2)sc2ccccc21`, the DNA cleavage is reported as 40%.
In the case of `C[n+]1c(C#Cc2ccccc2)sc2ccccc21`, the DNA cleavage is reported as 48%.
With `C#CC[n+]1c(C#C[Si](C(C)C)(C(C)C)C(C)C)sc2ccccc21` the DNA cleavage was 7%.
For `C#CC[n+]1c(C#C[Si](C)(C)C)sc2ccccc21`, the DNA cleavage was 33%.

Source: ChEMBL document CHEMBL1133845, “N-propargyl-2-alkynylbenzothiazolium aza-enediynes: role of the 2-alkynylbenzothiazolium functionality in DNA cleavage” (Bioorg Med Chem Lett, 2001)
